Assay results pooled from the literature.
Lines come from different studies, so protocols differ.
Cell line: HepG2
Effect on: cell growth or viability

`CCOC(=O)c1ccc(-n2c(C)cc(/C=C/c3ccc(OC)cc3)c(C#N)c2=O)cc1` has a viability of 47.4% (MTT; 100 µM, 24 h).
For `Cc1ccc2nc(-c3ccc(Cl)cc3)n(Cc3ccccc3)c2c1`, the IC50 was 3.22 µM (MTT).
For `O=C(N/N=C/CN1CCCCC1)Nc1cc2c(Nc3ccc(F)c(Cl)c3)ncnc2cc1O[C@H]1CCOC1`, the IC50 was 0.42 µM (MTT; 72 h).
The IC50 of `COc1ccc(-c2nc3ccccc3n2Cc2ccccc2)cc1OC` is reported as 19.9 µM (MTT).
For `CCn1cc(-c2ccccn2)c(=O)c2cc(F)c(N3CCC(C)CC3)cc21`, the EC50 was greater than 40 µM (ATP luminescence; 48 h).
`CC(=O)Nc1cccc(-n2c(=O)n(C3CC3)c(=O)c3c(Nc4ccc(I)cc4F)n(C)c(=O)c(C)c32)c1` gave a viability of 43.3% (resazurin; 50 nM, 72 h).
For `CCOC(=O)c1ccc(-n2c(C)cc(/C=C/c3ccc(OCC)cc3)c(C#N)c2=O)cc1`, the viability was 90.3% (MTT; 12.5 µM, 24 h).
The EC50 of `CCn1cc(-c2nc(C)no2)c(=O)c2cc(F)c(N3CCC4(CC3)CC4)cc21` is reported as greater than 40 µM (ATP luminescence; 48 h).
The inhibition of `O=C(CN1C(=O)/C(=C/c2ccccc2O)SC1=S)Nc1ccccc1` is reported as 26.4% (MTT; 10 µM).
`Cc1ccc2nc(-c3ccc(Cl)c(Cl)c3)n(Cc3ccccc3)c2c1` has an IC50 of greater than 100 µM (MTT).
With `CCOC(=O)c1ccc(N2C(N)=C(C#N)C3(C(=O)Nc4ccccc43)C(C#N)=C2O)cc1` (stereo not drawn) the viability was 23.5% (MTT; 25 µM, 24 h).
`O=C(N/N=C/c1cccn1CCN1CCCCC1)Nc1cc2c(Nc3ccc(F)c(Cl)c3)ncnc2cc1O[C@H]1CCOC1` gave an IC50 of 0.59 µM (MTT; 72 h).
`Cc1ccc2nc(-c3cccnc3)[nH]c2c1` gave an IC50 of 68.4 µM (MTT; 48 h).
With `Cc1cc(Nc2ccc(C(=O)N/N=C/c3ccc(C)s3)cc2)c2cccc(O)c2n1` the inhibition was 46.3% (MTT; 20 µM).
`COc1ccc(NCC(=O)Nc2c(C#N)sc(Nc3ccccc3)c2C(=O)Nc2ccc(OC)cc2)cc1` gave a viability of 71.6% (SRB; 1 µM, 48 h).
With `CSc1ccc(-c2nc3ccccc3[nH]2)cc1` the IC50 was 40.1 µM (MTT; 48 h).
`Cc1cc(=O)oc2ccc(-c3cc(-c4ccc(Cl)cc4)nc(N)n3)c(O)c12` has an inhibition of 65% (MTT; 32 µg/mL, 72 h).
`CCOC(=O)c1ccc(NC(=O)C2=C3C(=Nc4ccccc43)NC2=O)cc1` has a viability of 90.2% (MTT; 6.25 µM, 24 h).
`COc1ccc(NC(=O)c2c(Nc3ccccc3)sc(C(=O)NN=Cc3ccc(OC)c(O)c3)c2NC(C)=O)cc1` gave a viability of 100% (SRB; 1 nM, 48 h).
`CCOc1cc(-c2nc3ccccc3[nH]2)ccc1O` has an IC50 of 42.5 µM (MTT; 48 h).
`CC(C)(CO)Cn1nc(-c2ccc3cc(OC4CC4)ccc3c2)c2c(N)ncnc21` gave a GI50 of greater than 10 µM.
`COc1ccc(NC(=O)c2c(Nc3ccccc3)sc(C#N)c2NC(=O)CNc2ccccc2[N+](=O)[O-])cc1` has a viability of 88.3% (SRB; 0.1 µM, 48 h).
For `CCOC(=O)c1ccc(-n2c(N)c(C#N)c(CC#N)c(C#N)c2=O)cc1`, the viability was 50.9% (MTT; 25 µM, 24 h).
`COc1ccc(NC(=O)c2c(Nc3ccccc3)sc(C#N)c2NC(=O)CNc2ccccc2)cc1` has a viability of 90.4% (SRB; 10 µM, 48 h).
For `Cc1cc(=O)oc2ccc(-c3cc(-c4cccs4)nc(N)n3)c(O)c12`, the inhibition was 36% (MTT; 128 µg/mL, 72 h).
`Clc1ccc(-c2nc3ccccc3[nH]2)cc1` has an IC50 of 51.5 µM (MTT; 48 h).
`CCn1cc(-c2nc(C)no2)c(=O)c2cc(F)c(N3CCCC3)cc21` gave an EC50 of greater than 40 µM (ATP luminescence; 48 h).
For `COc1cccc(NC(=O)CN2C(=O)/C(=C/c3ccc(F)cc3)SC2=S)c1`, the inhibition was 10.2% (MTT; 10 µM).
`Cc1ccc2nc(-c3ccc(Cl)cc3)n(Cc3ccccc3Cl)c2c1` gave an IC50 of 47.9 µM (MTT).
For `O=C(CN1C(=O)/C(=C/c2ccc[nH]2)SC1=S)Nc1ccccc1`, the inhibition was 9.65% (MTT; 10 µM).
`COc1ccc(C=NNC(=O)c2sc(Nc3ccccc3)c(C(=O)Nc3ccc(OC)cc3)c2NC(C)=O)cc1` has a viability of 76.5% (SRB; 0.1 µM, 48 h).
With `CCOC(=O)c1ccc(-n2c(-c3ccc(C)cc3)cc(-c3ccc(O)cc3)c(C#N)c2=O)cc1` the viability was 100% (MTT; 1.56 µM, 24 h).
`COc1ccc(NC(=O)c2c(Nc3ccccc3)sc(C(=O)NN=Cc3ccc(Cl)cc3)c2NC(C)=O)cc1` has a viability of 71.2% (SRB; 10 µM, 48 h).
`CCOC(=O)c1ccc(-n2c(C)cc(C)c(C#N)c2=O)cc1` has a viability of 64.7% (MTT; 25 µM, 24 h).
The viability of `COc1ccc(NC(=O)c2c(Nc3ccccc3)sc(C#N)c2NC(=O)CNc2ccc(Cl)cc2)cc1` is reported as 45.3% (SRB; 1 µM, 48 h).
For `Cc1ccc(-c2cc(-c3ccc4oc(=O)cc(C)c4c3O)nc(N)n2)cc1`, the inhibition was 0% (MTT; 32 µg/mL, 72 h).
`COc1ccc(NC(=O)c2c(Nc3ccccc3)sc(C(=O)NN=Cc3cc(OC)c(OC)c(OC)c3)c2NC(C)=O)cc1` gave a viability of 76.5% (SRB; 0.1 µM, 48 h).
For `COc1cccc(NC(=O)CN2C(=O)/C(=C/c3ccco3)SC2=S)c1`, the inhibition was 5.43% (MTT; 10 µM).
For `Cc1cc(=O)oc2ccc(-c3cc(-c4ccccc4)nc(N)n3)c(O)c12`, the inhibition was 5% (MTT; 32 µg/mL, 72 h).
